Measurements pooled from the literature.
Compare with care: the assays were run in different laboratories.
Target: Serine/threonine-protein kinase PAK 4 (PAK4, Homo sapiens, UniProt O96013)

C#Cc1n[nH]c2c(-c3cn([C@@H](C)c4ccccc4)c(=O)[nH]c3=O)cc(F)cc12  inhibition (enzyme activity; inhibitor; 0.1 µM): 0.6%
Cn1cc(-c2cc(F)cc(N3CCn4c(cc5c4CCCC5)C3=O)c2CO)cc(Nc2ccc(N3CCN(C4COC4)CC3)cn2)c1=O  inhibition (enzyme activity; inhibitor; 0.1 µM): 1%
C#Cc1n[nH]c2c(-c3cn(C(C)c4ccccn4)c(=O)[nH]c3=O)cc(F)cc12 (stereo not drawn)  inhibition (enzyme activity; inhibitor; 1 µM): -6%
COc1cc(Nc2ncc(F)c(Nc3ccc4c(n3)NC(=O)C(C)(C)O4)n2)cc(OC)c1OC  inhibition (binding; competition with immobilised ligand; 10 µM): 97%
Cc1nn(C)cc1-c1nc2c(N3CCN(Cc4ccc(Cl)cc4)CC3)c(Cl)cnc2[nH]1  remaining binding (binding; competition with immobilised ligand; 1 µM): 100%
COc1ncccc1-c1cnn2ccc(N3CCN(C(=O)OC(C)C)CC3)nc12  remaining binding (binding; competition with immobilised ligand; 1 µM): 62%
Nc1ncc(-c2nc(N3CCOCC3)nc(N3CCOCC3)n2)c(C(F)F)n1  remaining binding (binding; competition with immobilised ligand; 10 µM): 58%
Cn1cc(-c2cccc(N3CCc4c(sc5c4CC(C)(C)C5)C3=O)c2CO)cc(Nc2ccncn2)c1=O  inhibition (enzyme activity; inhibitor; 1 µM): -6%
Cn1cncc1[C@@](O)(COc1ccc(C#N)cc1-c1ccc(OC(F)(F)F)cc1)c1ccc(C#N)cc1  remaining binding (cell-free assay; competition with immobilised ligand; 1 µM): 100%
Cc1n[nH]c2ccc(-c3cncc(OC[C@@H](N)Cc4c[nH]c5ccccc45)c3)cc12  inhibition (enzyme activity; inhibitor; 1 µM): 26%
O=c1[nH]c2ccccc2n1C1CCN(Cc2ccc(-c3[nH]c4cc5ncnc5cc4nc3-c3ccccc3)cc2)CC1  remaining signal (cell-free assay; 0.5 µM): 102%
N#CC1(c2ccccn2)CCN(Cc2cc(C(=O)O)c(=O)n3ccccc23)CC1  remaining binding (cell-free assay; competition with immobilised ligand; 1 µM): 100%
